Results collected from several papers.
Each line is one published result; the experiments were not run side by side.
Target: Mitogen-activated protein kinase 15 (MAPK15, Homo sapiens, UniProt Q8TD08)
One construct used (Q8TD08 1-544): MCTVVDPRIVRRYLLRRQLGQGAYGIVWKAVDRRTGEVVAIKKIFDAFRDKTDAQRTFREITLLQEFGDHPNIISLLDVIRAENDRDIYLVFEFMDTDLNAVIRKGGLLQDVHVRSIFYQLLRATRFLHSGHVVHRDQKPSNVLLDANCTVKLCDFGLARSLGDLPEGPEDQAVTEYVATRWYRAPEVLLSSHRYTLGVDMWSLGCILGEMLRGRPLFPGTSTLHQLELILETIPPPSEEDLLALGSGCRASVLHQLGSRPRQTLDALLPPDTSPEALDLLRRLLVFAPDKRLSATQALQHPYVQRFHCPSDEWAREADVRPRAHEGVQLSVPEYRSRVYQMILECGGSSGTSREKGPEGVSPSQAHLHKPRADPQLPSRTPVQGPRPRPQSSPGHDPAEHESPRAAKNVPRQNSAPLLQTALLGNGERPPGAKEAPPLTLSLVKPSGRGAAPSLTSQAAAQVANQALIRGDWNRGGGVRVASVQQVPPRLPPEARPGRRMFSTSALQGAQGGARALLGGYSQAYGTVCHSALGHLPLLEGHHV

For Cc1cnn2ncc(-c3ccnc(N(C)C)n3)c2c1, the remaining binding was 83% (binding; 1 µM).
For Nc1ncc2c(n1)-c1c([nH]c3ccc(C#CC4CC4)cc13)CCCC2, the remaining binding was 100% (binding; competition with immobilised ligand; 1 µM).
O=C(c1ccc(Nc2ncc(Cl)c(-c3ccc(Cl)s3)n2)cc1)N1CCC(N2CCCC2)CC1 gave a remaining binding of 3.8% (binding; competition with immobilised ligand; 1 µM).
With COc1cnc(Nc2cccc(S(N)(=O)=O)c2)nc1N1CCN(c2ccccc2)C(=O)C1 the remaining binding was 100% (binding; competition with immobilised ligand; 1 µM).
CCCCN(CCCC)C(=O)CN1C[C@H](c2cc(OC)c3c(c2)OCO3)[C@@H](C(=O)O)[C@@H]1CC(C)(C)CCC gave a remaining binding of 100% (cell-free assay; competition with immobilised ligand; 1 µM).
With CN(C)c1nccc(-c2cnc3ncccn23)n1 the remaining binding was 50% (binding; 1 µM).
With O=S(=O)(NC1CCC(c2cc(F)ccc2F)(S(=O)(=O)c2ccc(Cl)cc2)CC1)C(F)(F)F (stereo not shown) the remaining binding was 94% (cell-free assay; competition with immobilised ligand; 1 µM).
Cc1cnc(Nc2ccc(C(=O)N3CCC(N4CCCC4)CC3)cc2)nc1-c1cc2ccccc2s1 has a remaining binding of 33% (binding; competition with immobilised ligand; 1 µM).
For F[C@@H]1CCN(c2nccc(-c3cnn4ncccc34)n2)C1, the remaining binding was 66% (binding; 1 µM).
O=C(c1ccc(Nc2ncc(Cl)c(-c3cc4ccccc4s3)n2)cc1)N1CCC(N2CCCC2)CC1 has a remaining binding of 5.4% (binding; competition with immobilised ligand; 1 µM).
O=C(O)c1cc(-c2ccc(C3CCNCC3)cc2)c2ccc(-c3ccc(C(F)(F)F)cc3)cc2c1 has a remaining binding of 100% (cell-free assay; competition with immobilised ligand; 1 µM).
FC(F)(F)Oc1cccc(-c2cnc3ccc(-c4ccncc4)nn23)c1 has a remaining binding of 48% (cell-free assay; competition with immobilised ligand; 5 µM).
Cc1noc([C@H]2C[C@@H](c3ccc(C(F)(F)F)cc3)CN(C(=O)N3CCS(=O)(=O)C3)C2)n1 has a remaining binding of 100% (cell-free assay; competition with immobilised ligand; 1 µM).
The remaining binding of O=C(Nc1c[nH]nc1C(=O)NC1CCNCC1)c1cc(F)cc(F)c1 is reported as 75% (binding; competition with immobilised ligand; 1 µM).
For CC1CCCN1c1nccc(-c2cnn3ncccc23)n1 (stereo not shown), the remaining binding was 100% (binding; 1 µM).
With C[C@H](NC(=O)c1cnc2n1[C@](C)(Cc1ccc(C#N)cc1)C(=O)N2c1cc(Cl)c(F)c(Cl)c1)C(=O)NC1(c2ccccn2)CC1 the remaining binding was 100% (cell-free assay; competition with immobilised ligand; 1 µM).
N[C@@H]1CCN(c2nccc(-c3cnn4ncccc34)n2)C1 gave a remaining binding of 97% (binding; 1 µM).
The remaining binding of CCS(=O)(=O)c1cc2cc(C[C@](O)(CC(C)(C)c3ccc(F)cc3C(N)=O)C(F)(F)F)[nH]c2cn1 is reported as 100% (cell-free assay; competition with immobilised ligand; 1 µM).
The remaining binding of c1cnn2ncc(-c3ccnc(N4CCC45COC5)n3)c2c1 is reported as 71% (binding; 1 µM).
CO[C@@H](C)c1c(Nc2ccc([C@H](N(C)C(=O)C3CCS(=O)(=O)CC3)C(F)(F)F)cc2)cnc2cc(Cl)nn12 has a remaining binding of 87% (cell-free assay; competition with immobilised ligand; 1 µM).
With C[C@H]1CCN(c2nccc(-c3cnn4ncccc34)n2)C1 the remaining binding was 74% (binding; 1 µM).
For CCN1CCN(Cc2ccc(C(=O)Nc3ccc(C)c(Oc4ccc5c(c4)CC(=O)N5)c3)cc2C(F)(F)F)CC1, the remaining binding was 100% (binding; competition with immobilised ligand; 1 µM).
